Experimental data published in ChEMBL document CHEMBL1649161, “Pharmacokinetics of EDP-420 after ascending single oral doses in healthy adult volunteers” (Antimicrob Agents Chemother, 2009).
≈ marks a conversion by molar mass, not a printed value.

What was measured:
[1] = AUC (0 to infinity) in healthy human plasma at 800 mg, po administered as single dose measured after 120 hrs; assay type: ADME, organism-based; set-up: dose 800 mg, route oral, time infinity
Outline: (§1)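 Healthy adults (6 per dose group) received a single oral suspension after an 8-h fast, with food withheld 4 h. EDTA blood was drawn predose to 120 h. Plasma was protein-precipitated with ACN and assayed by LC-MS/MS (clarithromycin internal standard; range 1–1,000 ng/ml). AUC0-last was computed by linear-up/log-down trapezoid; AUC0-∞ added Clast/λz. Values are noncompartmental means.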

[2] = AUC (0 to infinity) in healthy human plasma at 1200 mg, po administered as single dose measured after 120 hrs; assay type: ADME, organism-based; set-up: dose 1200 mg, route oral, time infinity; outline: as §1
[3] = AUC (0 to last) in healthy human plasma at 400 mg, po administered as single dose measured after 120 hrs; assay type: ADME, organism-based; set-up: dose 400 mg, route oral, time 0 - last; outline: as §1
[4] = AUC (0 to last) in healthy human plasma at 1200 mg, po administered as single dose measured after 120 hrs; assay type: ADME, organism-based; set-up: dose 1200 mg, route oral, time 0 - last; outline: as §1
[5] = Cmax in healthy human plasma at 100 mg, po administered as single dose measured after 120 hrs; assay type: ADME, organism-based; set-up: dose 100 mg, route oral
Outline: (§2)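 Healthy adults (n = 6 per dose) took a single oral suspension fasted (8 h before, 4 h after). Plasma was sampled from 0.25 to 120 h postdose and quantified by validated LC-MS/MS after acetonitrile precipitation (LLOQ 1 ng/ml). Cmax was read directly from observed concentration–time data; the group mean was reported.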

[6] = Cmax in healthy human plasma at 200 mg, po administered as single dose measured after 120 hrs; assay type: ADME, organism-based; set-up: dose 200 mg, route oral; outline: as §2
[7] = Cmax in healthy human plasma at 400 mg, po administered as single dose measured after 120 hrs; assay type: ADME, organism-based; set-up: dose 400 mg, route oral; outline: as §2
[8] = Cmax in healthy human plasma at 1200 mg, po administered as single dose measured after 120 hrs; assay type: ADME, organism-based; set-up: dose 1200 mg, route oral; outline: as §2
[9] = Tmax in healthy human plasma at 100 mg, po administered as single dose measured after 120 hrs; assay type: ADME, organism-based
Outline: (§3)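 Fasted healthy adults (n = 6 per group) took one oral suspension dose. Plasma was sampled from predose through 0.25–120 h postdose and measured by validated LC-MS/MS (lower limit 1 ng/ml). Tmax was read directly from observed concentration–time data using actual sampling times and reported as median with range.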

[10] = Tmax in healthy human plasma at 800 mg, po administered as single dose measured after 120 hrs; assay type: ADME, organism-based; outline: as §3
[11] = Half life in healthy human plasma at 100 mg, po administered as single dose measured after 120 hrs; assay type: ADME, organism-based
[12] = Half life in healthy human plasma at 200 mg, po administered as single dose measured after 120 hrs; assay type: ADME, organism-based
[13] = Elimination rate constant in healthy human plasma at 100 mg, po administered as single dose measured after 120 hrs; assay type: ADME, organism-based
[14] = Apparent oral clearance in healthy human plasma at 800 mg, po administered as single dose measured after 120 hrs; assay type: ADME, organism-based
Outline: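 Single oral suspension dose in fasted healthy adults (6 per group). Plasma was collected to 120 h and measured by LC-MS/MS (1–1,000 ng/ml). Apparent oral clearance was dose divided by AUC0-∞ (noncompartmental, linear-up/log-down trapezoid extrapolated with Clast/λz); the mean was reported.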

[15] = Apparent volume of distribution in healthy human plasma at 200 mg, po administered as single dose measured after 120 hrs; assay type: ADME, organism-based
[16] = Apparent volume of distribution in healthy human plasma at 400 mg, po administered as single dose measured after 120 hrs; assay type: ADME, organism-based
[17] = tested on: Homo sapiens; assay: Renal clearance in healthy human assessed as cumulative amount excreted in urine at 100 mg, po administered as single dose measured after 48 hrs; assay type: ADME, organism-based; conditions: in vivo
Outline: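 Healthy adults (6 per dose) received a single fasted oral suspension dose. Urine was collected predose and over 0–2, 2–4, 4–6, 6–8, 8–12, 12–24 and 24–48 h intervals, volumes were recorded, and aliquots were stored at −20°C. Samples were assayed by LC-MS/MS. Ae0-48 is the summed volume × concentration over all intervals; the mean was reported.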

[18] = Renal clearance in healthy human assessed as cumulative fraction excreted unchanged in urine at 100 mg, po administered as single dose measured after 48 hrs; assay type: ADME, organism-based; conditions: read-out: Fraction Recovered in urine
Outline: (§4)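 After a single oral fasted suspension dose in healthy adults (6 per group), urine was collected in intervals to 48 h and measured by LC-MS/MS. fe0-48 = Ae0-48 (summed interval volume × concentration) / dose × 100%; the mean was reported.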

[19] = Renal clearance in healthy human assessed as cumulative fraction excreted unchanged in urine at 200 mg, po administered as single dose measured after 48 hrs; assay type: ADME, organism-based; conditions: read-out: Fraction Recovered in urine; outline: as §4
[20] = Renal clearance in healthy human assessed as cumulative fraction excreted unchanged in urine at 800 mg, po administered as single dose measured after 48 hrs; assay type: ADME, organism-based; conditions: read-out: Fraction Recovered in urine
Outline: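 Urine collected predose and over 0–2, 2–4, 4–6, 6–8, 8–12, 12–24 and 24–48 h after a single oral suspension dose, given after an 8-h fast with no food for 4 h after. Volumes measured, stored at −20°C, EDP-420 quantified by LC-MS/MS. fe0-48 = Ae0-48/dose × 100%, where Ae0-48 is the sum of volume × concentration over the intervals. Six active subjects per dose.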

[21] = Renal clearance in healthy human assessed as cumulative fraction excreted unchanged in urine at 1200 mg, po administered as single dose measured after 48 hrs; assay type: ADME, organism-based; conditions: read-out: Fraction Recovered in urine; outline: as §4
[22] = Renal clearance in healthy human at 100 mg, po administered as single dose measured after 48 hrs; assay type: ADME, organism-based, Kidney; conditions: in vivo, read-out: CL_renal (converted)
Outline: (§5)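 Healthy adults (6 active per dose) got a single oral suspension dose after an 8-h fast, with food withheld 4 h. Urine over 0–48 h in intervals and serial EDTA plasma were assayed by validated LC-MS/MS, with plasma calibration from 1 to 1,000 ng/ml. CLR = Ae0-48 (urine volume × concentration summed) divided by plasma AUC0-48.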

[23] = Renal clearance in healthy human at 200 mg, po administered as single dose measured after 48 hrs; assay type: ADME, organism-based, Kidney; conditions: in vivo, read-out: CL_renal (converted); outline: as §5
[24] = Renal clearance in healthy human at 1200 mg, po administered as single dose measured after 48 hrs; assay type: ADME, organism-based, Kidney; conditions: in vivo, read-out: CL_renal (converted); outline: as §5
[25] = tested on: Streptococcus pneumoniae; assay: Antimicrobial activity against Streptococcus pneumoniae; assay type: functional
[26] = tested on: Homo sapiens; assay: Toxicity in healthy human assessed as changes in gamma-glutamyl transpeptidase level at 100 to 1200 mg, po administered as single dose; assay type: organism-based; conditions: in vivo
Outline: (§6)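 Randomized, double-blind, placebo-controlled single ascending dose study with eight subjects per group (6 drug, 2 placebo of microcrystalline cellulose). Subjects were fasted before dosing. Safety labs were done at 120 h, with a full chemistry panel also at 72 and 96 h for the top dose. Final evaluation on day 8–10, with adverse events recorded.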

[27] = tested on: Homo sapiens; assay: Toxicity in healthy human assessed as changes in prothrombin time at 100 to 1200 mg, po administered as single dose; assay type: organism-based; conditions: in vivo; outline: as §6
[28] = tested on: Homo sapiens; assay: Toxicity in healthy human assessed as changes in vital signs at 100 to 1200 mg, po administered as single dose; assay type: organism-based; conditions: in vivo
Outline: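 Vital signs were taken predose and during an in-house stay (48 h for groups 1–4, 120 h for the top dose). Outpatient visits at 72, 96 and 120 h followed a single fasted oral dose, in a double-blind, placebo-controlled design with 6 active and 2 placebo per group.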

[29] = tested on: Homo sapiens; assay: Toxicity in healthy human assessed as changes in ECG parameters signs at 100 to 1200 mg, po administered as single dose; assay type: organism-based; conditions: in vivo

With `CC[C@H]1OC(=O)[C@H](C)C(=O)[C@H](C)[C@@H](O[C@@H]2O[C@H](C)C[C@H](N(C)C)[C@H]2O)[C@@]2(C)C[C@@H](C)/C(=N\C(C)=O)[C@H](C)[C@@H](OC/C(=N\OCc3ccc(-n4cccn4)nc3)CO2)[C@]1(C)O` [MODITHROMYCIN] the AUC(0-inf) [1] was 33900 ng·h/mL, the AUC(0-inf) [2] was 38300 ng·h/mL and the AUC(0-t) at 120 h [3] was 14300 ng·h/mL. The AUC(0-t) at 120 h [4] was 37400 ng·h/mL, the Cmax [5] was 196 ng/mL and the Cmax [6] was 360 ng/mL. The Cmax [7] was 542 ng/mL, the Cmax [8] was 1080 ng/mL and the Tmax [9] was 1.75 h. The Tmax [10] was 4.26 h, the half-life [11] was 936 min and the half-life [12] was 948 min. For the same compound, the k el at 120 h [13] was 1.23e-05 s⁻¹, the CL/F [14] was 393 mL/min and the Vd/F [15] was 589 L. The Vd/F [16] was 635 L, the “Amount Recovered in urine” value [17] was 8.57 mg and the dose excreted at 48 h [18] was 8.57%. For the same compound, the dose excreted at 48 h [19] was 12.3%, the dose excreted at 48 h [20] was 11.4% and the dose excreted at 48 h [21] was 5.84%. It also gave a CL renal at 48 h [22] of 46.3 mL/min, a CL renal at 48 h [23] of 60.3 mL/min and a CL renal at 48 h [24] of 41.3 mL/min. The MIC [25] was 0.25 µg/mL (≈ 0.297 µM), the Activity [26] was “Non-toxic” and the Activity [27] was “Non-toxic”. For the same compound, the Activity [28] was “Non-toxic” and the Activity [29] was “Non-toxic”.
